The subject of data set [1] is HeLa. Description: Induction of p16 expression in human HeLa cells at 1 uM after 24 hrs by Western blotting. The format is functional, cell-based. The essentials:
(§1)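 HeLa S3 cells were grown in DMEM with 10% heat-inactivated FBS and treated for 24 h. Cells were sonicated in ice-cold pH 7.5 HEPES IP buffer with protease inhibitors. Extracts were separated by SDS-PAGE, blotted to PVDF and probed with anti-p16, anti-p21 and anti-p27 antibodies, with chemiluminescent detection.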
(In western blotting, separated proteins are transferred to a membrane and probed.)

Data set [2] concerns HeLa. Description: Induction of p21 expression in human HeLa cells at 1 uM after 24 hrs by Western blotting. It counts as functional, cell-based. The essentials: as §1
Data set [3] relates to HeLa. In words: Induction of p27 expression in human HeLa cells at 1 uM after 24 hrs by Western blotting. The format is functional, cell-based. In short, it runs like this:
as §1

The test system of data set [4] is SF3B1/SF3B2/SF3B3 (Homo sapiens). Description: Displacement of Ac-SSA from SF3b SAP155/SAP145/SAP130 complex in human HeLa cells by competition binding assay.
In data set [5] the target is Cyclin-dependent kinase 2 (Homo sapiens) (UniProt P24941). Description: Induction of CDK2 in HEK293T cells transfected with FLAG-tagged truncated p27 at 190 nM by Western blot analysis. It counts as cell-based. To be noted: HEK-293T. The essentials: (§2)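 HEK 293T cells were transfected with pcDNA3.1, FLAG-p27 or FLAG-p27*, or were treated with MeOH, FR901464 (20, 200 nM) or SSA (190 nM). CDK2 was immunoprecipitated and its kinase activity read by autoradiography with histone H1 and (gamma-32P)ATP. Associated proteins were detected by western blotting.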

The test system of data set [6] is HeLa. Description: Induction of truncated p27 expression in SAP155-targeting siRNA-transfected human HeLa cells. The format is functional, cell-based. In short, it runs like this:
(§3)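 HeLa cells transfected with siRNA against SAP155, SAP145 or SAP130 using DharmaFECT 1. Knockdown and the truncated p27* form detected by western blotting of cell extracts.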

The target of data set [7] is T1, Splicing factor 3B subunit 3 (Homo sapiens) (UniProt Q15393).
T1 sequence (whole entry): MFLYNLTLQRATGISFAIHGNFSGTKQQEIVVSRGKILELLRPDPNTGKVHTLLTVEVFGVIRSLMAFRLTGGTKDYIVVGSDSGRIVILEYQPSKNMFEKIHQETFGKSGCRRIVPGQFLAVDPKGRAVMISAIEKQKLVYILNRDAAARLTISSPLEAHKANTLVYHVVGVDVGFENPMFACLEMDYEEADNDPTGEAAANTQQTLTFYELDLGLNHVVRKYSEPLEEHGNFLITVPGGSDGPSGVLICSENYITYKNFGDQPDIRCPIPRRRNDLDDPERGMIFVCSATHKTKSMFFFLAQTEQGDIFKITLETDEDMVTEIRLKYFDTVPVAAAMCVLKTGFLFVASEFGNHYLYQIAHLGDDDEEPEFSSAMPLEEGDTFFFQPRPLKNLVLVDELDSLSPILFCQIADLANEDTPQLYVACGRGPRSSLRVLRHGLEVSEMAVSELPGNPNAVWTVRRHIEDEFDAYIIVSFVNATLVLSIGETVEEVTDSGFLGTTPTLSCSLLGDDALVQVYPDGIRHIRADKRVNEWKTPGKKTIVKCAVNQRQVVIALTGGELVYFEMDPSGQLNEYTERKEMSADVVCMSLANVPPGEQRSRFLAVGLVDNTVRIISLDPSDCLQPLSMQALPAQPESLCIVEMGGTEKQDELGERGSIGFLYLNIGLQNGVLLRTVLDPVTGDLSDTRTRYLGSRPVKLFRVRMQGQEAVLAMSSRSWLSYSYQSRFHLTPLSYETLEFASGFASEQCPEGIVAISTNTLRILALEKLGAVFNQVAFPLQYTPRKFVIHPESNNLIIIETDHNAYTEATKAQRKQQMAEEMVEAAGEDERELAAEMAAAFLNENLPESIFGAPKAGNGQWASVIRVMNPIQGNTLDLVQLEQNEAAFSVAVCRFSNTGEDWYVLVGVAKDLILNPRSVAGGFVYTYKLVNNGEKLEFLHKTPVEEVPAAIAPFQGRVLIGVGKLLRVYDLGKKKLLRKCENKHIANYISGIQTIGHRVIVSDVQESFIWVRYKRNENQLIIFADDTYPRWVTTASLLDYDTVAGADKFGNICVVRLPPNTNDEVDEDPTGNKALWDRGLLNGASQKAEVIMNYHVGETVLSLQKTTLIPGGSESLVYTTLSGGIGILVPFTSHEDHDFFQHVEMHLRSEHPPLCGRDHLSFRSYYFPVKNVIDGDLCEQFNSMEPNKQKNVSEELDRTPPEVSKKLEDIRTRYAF
In words: Binding affinity to SAP130 in human HeLa cells assessed as inhibition of p27 pre-mRNA splicing between exon 1 and exon 2 at […] after 12 hrs by RT-PCR analysis. It counts as cell-based.

Data set [8] deals with HeLa. In words: Induction of subcellular localization of SAP145 in SAP145-targeting siRNA-transfected human HeLa cells after 3 days. The format is functional, cell-based.
Data set [9] addresses T1, Splicing factor 3B subunit 3 (Homo sapiens). In words: Binding affinity to SAP130 in human HeLa cells assessed as inhibition of IkappaBalpha pre-mRNA splicing between exon 1 and exon 4 at […] after 12 hrs by RT-PCR analysis. It counts as cell-based.
Data set [10] deals with Cyclin-dependent kinase 2 (Homo sapiens) (UniProt P24941). In words: Induction of CDK2 in HEK293T cells transfected with FLAG-tagged p27 at 190 nM by Western blot analysis. The format is cell-based. To be noted: HEK-293T. The essentials:
as §2

For data set [11], the system named is HeLa. Description: Induction of truncated p27 expression in SAP130-targeting siRNA-transfected human HeLa cells. It counts as functional, cell-based. The essentials: as §3
Data set [12] has as its system HEK-293T. Description: Induction of intron translation of HA-tagged truncated p27 gene in HEK293T cells at 100 ng/ml for 14 hrs. The format is functional, cell-based. To be noted: Homo sapiens. In short, it runs like this:
(§4)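 HEK 293T cells transfected (Lipofectamine 2000) with the p27-int-HA reporter. Correct splicing yields p27-Myc; translated intron yields p27*-HA. Cells treated with or without SSA at 100 ng ml-1 for 14 h. Myc- and HA-tagged products detected by western blotting.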

For data set [13], the target named is T1, Splicing factor 3B subunit 3 (Homo sapiens). In words: Binding affinity to SAP130 in human HeLa cells assessed as inhibition of p27 mRNA splicing at 100 ng/ml after 6 hrs by RT-PCR analysis. It counts as cell-based. The essentials:
(§5)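 HeLa cells treated 6 h with 100 ng ml-1 SSA or methanol. Total RNA isolated with TRIzol and reverse transcribed with M-MLV reverse transcriptase. PCR primers designed to detect intron-containing transcripts.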

Data set [14] shares this target. In words: Binding affinity to SAP130 in human HeLa cells assessed as inhibition of beta-actin mRNA splicing at 100 ng/ml after 6 hrs by RT-PCR analysis. The format is cell-based. The essentials: as §5
In data set [15] the test system is HeLa. Description: Induction of subcellular localization of SC35 in human HeLa cells at 100 ng/ml after 3 hrs. It counts as functional, cell-based. The essentials: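 HeLa cells treated with SSA (100 ng ml-1, 3 h) or MeOH. Fixed in 3% formaldehyde, permeabilized with 1% Triton X-100, blocked with 5% FBS-PBS. Stained with anti-SC35 and an Alexa 488 anti-mouse secondary; fluorescence microscopy at 100×.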

Data set [16] deals with T1, Splicing factor 3B subunit 3 (Homo sapiens). Description: Binding affinity to SAP130 in human HeLa cells assessed as inhibition of FLAG-tagged beta globin splicing at 100 ng/ml after 12 hrs by RT-PCR analysis. The format is cell-based.
The test system of data set [17] is HEK-293T. In words: Induction of intron translation of Myc-tagged p27 gene in HEK293T cells at 100 ng/ml for 14 hrs by Western blotting. To be noted: Homo sapiens. The format is functional, cell-based. The essentials: as §4
Data set [18] has as its target T1, Splicing factor 3B subunit 3 (Homo sapiens). In words: Binding affinity to SAP130 assessed as inhibition of radio labeled IgM pre-mRNA splicing after 1 hr by autoradiography. In short, it runs like this: (§6)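 32P-labelled, m7G-capped in vitro-transcribed pre-mRNA substrate; beta-globin (exon 1 177 nt, intron 130 nt, exon 2 148 nt) or IgM (exon C3 154 nt, intron 107 nt, exon C4 119 nt). HeLa nuclear extract preincubated with SSA (19, 58, 95, 190 nM) or methanol for 1 h at 4 °C. Splicing then run 90 min at 30 °C in 20 µl. RNA resolved on denaturing urea-PAGE; autoradiography.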

Data set [19] shares this target. In words: Binding affinity to SAP130 in human HeLa cells assessed as inhibition of beta-tubulin mRNA splicing at 100 ng/ml after 6 hrs by RT-PCR analysis. The format is cell-based. In short, it runs like this: as §5
Data set [20] deals with HeLa. In words: Induction of subcellular localization of SAP155 in SAP155-targeting siRNA-transfected human HeLa cells after 3 days. The format is functional, cell-based.
Data set [21] concerns HeLa. In words: Induction of subcellular localization of poly(A) RNA in human HeLa cells at 100 ng/ml after 3 hrs using digoxigenin-labeled oligo-Dt probe. The format is functional, cell-based. The essentials:
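HeLa cells treated with SSA (100 ng ml-1, 3 h) or MeOH. Fixed in 3% formaldehyde 15 min; permeabilized with 0.5% Triton X-100 on ice. Hybridized at 42 °C with 3'-digoxigenin oligo-dT in 2× SSC, 20% formamide, 1 mg ml-1 tRNA, 10% dextran sulfate. Washed; detected with anti-digoxigenin then FITC anti-mouse IgG.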

Data set [22] concerns the target T1, Splicing factor 3B subunit 3 (Homo sapiens). In words: Binding affinity to SAP130 in human HeLa cells assessed as inhibition of p27 pre-mRNA splicing between exon 1 and intron 2 at […] after 12 hrs by RT-PCR analysis. The format is cell-based.
A short description of data set [23]: Half life of the compound in culture medium by HPLC analysis. The format is physicochemical.
Data set [24] deals with HeLa. Description: Induction of truncated p27 expression in SAP145-targeting siRNA-transfected human HeLa cells. It counts as functional, cell-based. In short, it runs like this: as §3
The target in data set [25] is T1, Splicing factor 3B subunit 3 (Homo sapiens). Description: Binding affinity to SAP130 assessed as inhibition of radio labeled beta-globin pre-mRNA splicing after 1 hr by autoradiography. The essentials:
as §6

Data set [26] concerns HeLa. Description: Induction of beta-tubulin expression in human HeLa cells at 100 ng/ml after 14 hrs by Western blotting. It counts as functional, cell-based.
For data set [27], the system named is HeLa. Description: Induction of beta-actin expression in human HeLa cells at 100 ng/ml after 14 hrs by Western blotting. It counts as functional, cell-based.

Each structure is given as a SMILES string. Calls of active or inactive are those of the source. The rule behind the calls is not given here.

Regarding `CC(/C=C/C(=O)NO)=C\[C@@H](C)C(=O)c1ccc(N(C)C)cc1`, the outcome in the data set on HeLa [1], in the data set with HeLa [2] and in the data set with HeLa [3] was Active.

As to `CO[C@]1(C)C[C@@]2(CO2)[C@H](O)[C@@H](/C=C/C(C)=C/C[C@@H]2O[C@H](C)[C@H](NC(=O)/C=C\[C@H](C)OC(C)=O)C[C@@H]2C)O1`, the result (in data set [4]; with HeLa [6]; in data set [7]; in the data set on HeLa [8]; in data set [9]; in the data set with HeLa [11]) was Active. Further, the result (with HEK-293T [12]; in the data set with HeLa [15]; in data set [16]; in the data set on HEK-293T [17]; in the data set on HeLa [20]; in the data set on HeLa [21]) was Active. Moreover, the result (in data set [22]; in the data set on HeLa [24]; in the data set with HeLa [26]; in the data set with HeLa [27]) was Active. The outcome in data set [5] and in data set [10] was inactive. The inhibition entry in data set [13], in data set [14], in [18] and in [19] was “Active” throughout. Moreover, the half-life (commonly how long it takes for the measured level to halve) in data set [23] is 6 min. In addition, the Activity entry in data set [25] is “Dose-dependent effect”.

The values above are taken from ChEMBL document CHEMBL1221204, “Spliceostatin A targets SF3b and inhibits both splicing and nuclear retention of pre-mRNA” (Nat Chem Biol, 2007).
